Source: ChEMBL document CHEMBL3392993, “Identification of indole-3-carboxylic acids as non-ATP-competitive Polo-like kinase 1 (Plk1) inhibitors” (Bioorg Med Chem Lett, 2015)
The source made the active and inactive calls. No cut-off for these calls is given here.

Legend:
HeLa [1] = assay: Antiproliferative activity against human HeLa cells assessed as growth inhibition after 72 hrs by MTT assay
MCF7 = assay: Antiproliferative activity against human MCF7 cells assessed as growth inhibition after 72 hrs by MTT assay; conditions: MCF7, 72 h
[2] = target: Serine/threonine-protein kinase PLK2 (Homo sapiens, UniProt Q9NYY3); assay: Inhibition of recombinant Plk2 (unknown origin)
[3] = target: Serine/threonine-protein kinase PLK3 (Homo sapiens, UniProt Q9H4B4); assay: Inhibition of recombinant Plk3 (unknown origin)
HeLa [4] = assay: Induction of apoptosis in human HeLa cells assessed as apoptotic cells at 1 uM after 24 hrs using annexin V/propidium iodide double staining by flow cytometry (reference value: 4.4 %); assay type: functional
HeLa [5] = assay: Induction of apoptosis in human HeLa cells assessed as PARP cleavage at 1 uM after 24 to 48 hrs by Western blot analysis; assay type: functional, cell-based
How it was run: (§1)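 HeLa cells exposed to 1 µM for 24 h, with treatment continued to 48 h. Cell proteins analysed by western blot for PARP, total Caspase-3 and its cleaved active form.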

HeLa [6] = assay: Induction of apoptosis in human HeLa cells assessed as increase in cleaved caspase-3 level at 1 uM after 24 to 48 hrs by Western blot analysis; assay type: functional, cell-based; how it was run: as §1

Chain of Serine/threonine-protein kinase PLK3 (Q9H4B4 whole entry): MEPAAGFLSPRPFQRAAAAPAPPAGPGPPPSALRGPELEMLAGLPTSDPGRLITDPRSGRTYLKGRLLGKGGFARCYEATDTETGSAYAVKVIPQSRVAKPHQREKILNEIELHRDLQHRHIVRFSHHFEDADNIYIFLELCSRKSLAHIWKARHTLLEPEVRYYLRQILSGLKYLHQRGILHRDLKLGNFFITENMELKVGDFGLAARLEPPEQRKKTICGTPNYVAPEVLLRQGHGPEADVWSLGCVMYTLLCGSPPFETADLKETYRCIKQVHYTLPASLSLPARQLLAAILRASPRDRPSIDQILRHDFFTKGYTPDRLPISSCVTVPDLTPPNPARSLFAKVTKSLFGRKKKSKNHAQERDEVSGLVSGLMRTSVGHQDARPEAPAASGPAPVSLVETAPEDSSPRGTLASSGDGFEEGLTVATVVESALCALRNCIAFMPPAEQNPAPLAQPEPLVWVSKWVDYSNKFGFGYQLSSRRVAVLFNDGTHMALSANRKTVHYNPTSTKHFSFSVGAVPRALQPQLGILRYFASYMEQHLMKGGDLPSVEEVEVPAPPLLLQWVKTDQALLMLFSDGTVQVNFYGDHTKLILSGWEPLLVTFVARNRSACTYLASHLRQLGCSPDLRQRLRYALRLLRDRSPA
Chain of Serine/threonine-protein kinase PLK2 (Q9NYY3 whole entry): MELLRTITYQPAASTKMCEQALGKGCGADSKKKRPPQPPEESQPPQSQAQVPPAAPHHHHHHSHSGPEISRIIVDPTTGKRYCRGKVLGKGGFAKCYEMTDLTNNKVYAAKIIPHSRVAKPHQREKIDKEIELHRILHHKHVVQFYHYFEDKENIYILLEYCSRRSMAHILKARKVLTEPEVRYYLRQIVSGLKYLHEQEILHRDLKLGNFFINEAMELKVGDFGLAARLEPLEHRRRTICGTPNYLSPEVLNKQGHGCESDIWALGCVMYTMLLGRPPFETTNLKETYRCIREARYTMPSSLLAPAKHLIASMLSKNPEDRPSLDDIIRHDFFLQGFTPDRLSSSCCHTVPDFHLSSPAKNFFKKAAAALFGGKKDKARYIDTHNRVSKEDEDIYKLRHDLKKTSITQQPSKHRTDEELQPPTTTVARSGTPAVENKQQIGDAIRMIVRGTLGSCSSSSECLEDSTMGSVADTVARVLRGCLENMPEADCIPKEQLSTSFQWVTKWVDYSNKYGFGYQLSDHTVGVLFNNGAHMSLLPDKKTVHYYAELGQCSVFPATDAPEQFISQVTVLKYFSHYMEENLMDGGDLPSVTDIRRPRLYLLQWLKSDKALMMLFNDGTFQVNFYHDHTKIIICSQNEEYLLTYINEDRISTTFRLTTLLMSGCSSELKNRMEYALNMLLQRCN

Structure (SMILES)	IC50 (HeLa [1]) [µM]	IC50 (MCF7) [µM]	IC50 [2] [µM]	IC50 [3] [µM]	Activity (HeLa [4]) [%]	Activity (HeLa [5])	Activity (HeLa [6])
CN1CCN(CC(O)Cn2cc(C(=O)O)c3ccccc32)CC1 (racemic)	> 10	> 10	–	–	–	–	–
CN1CCN(CC(O)Cn2cc(CC(=O)O)c3ccccc32)CC1 (racemic)	3.97	2.44	–	–	–	–	–
O=C(O)c1cn(CC(O)CN2CCCC2)c2ccccc12 (racemic)	7.34	> 10	–	–	–	–	–
CCN(CC)CC(O)Cn1cc(C(=O)O)c2ccccc21 (racemic)	6.72	4.37	–	–	–	–	–
O=C(O)c1cn(CC(O)CN2CCCCC2)c2ccccc12 (racemic)	4.92	5.33	–	–	–	–	–
O=C(O)CCc1cn(CC(O)CN2CCCCC2)c2ccccc12 (racemic)	> 10	8.79	–	–	–	–	–
O=C(O)Cc1cn(CC(O)CN2CCOCC2)c2ccccc12 (racemic)	2.13	> 10	–	–	–	–	–
O=C(O)CCc1cn(CC(O)CN2CCCC2)c2ccccc12 (racemic)	4.95	> 10	–	–	–	–	–
O=C(O)Cc1cn(CC(O)CN2CCCC2)c2ccccc12 (racemic)	0.72	1.15	> 50	> 50	12.7	Active	Active
O=C(O)Cc1cn(CC(O)CN2CCCCC2)c2ccccc12 (racemic)	0.97	1.89	–	–	–	–	–
CCN(CC)CC(O)Cn1cc(CC(=O)O)c2ccccc21 (racemic)	6.63	3.16	–	–	–	–	–
CC1=CC(=O)C(C(C)C)=CC1=O [THYMOQUINONE]	2.06	6.19	14.7	> 50	–	–	–
